Test results taken from ChEMBL document CHEMBL1268966, “Tetrasubstituted naphthalene diimide ligands with selectivity for telomeric G-quadruplexes and cancer cells” (Bioorg Med Chem Lett, 2010).
Active and inactive are the calls of the source. The rule behind the calls is not given here.

What was measured:
[1] = test system: BXPC-3; test: Cytotoxicity against human BxPC3 cells after 96 hrs by SRB assay; conditions: BXPC-3, 96 h
[2] = test system: MCF7; test: Cytotoxicity against human MCF7 cells after 96 hrs by SRB assay; conditions: MCF7, 96 h
[3] = test system: A549; test: Cytotoxicity against human A549 cells after 96 hrs by SRB assay; conditions: A549, 96 h
[4] = test system: Nucleic Acid; test: Stabilization of human F21T G4-telomeric quadruplex by FRET assay in presence of duplex to quadruplex DNA ratio of 10:1; assay type: nucleic-acid assay
Outline: (§1)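 FRET melting temperature assay reporting the shift in quadruplex melting temperature. Competition runs added excess duplex DNA at different ratios, expressed as G-quartet concentration versus duplex nucleotide phosphate concentration.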

[5] = test system: PANC-1; test: Cytotoxicity against human PANC1 cells after 96 hrs by SRB assay; conditions: PANC-1, 96 h
[6] = test system: Nucleic Acid; test: Stabilization of human duplex DNA T-loop assessed as melting temperature by FRET assay; assay type: nucleic-acid assay
[7] = test system: Nucleic Acid; test: Stabilization of human F21T G4-telomeric quadruplex assessed as melting temperature by FRET assay; assay type: nucleic-acid assay
Outline: as §1

[8] = test system: HPAC; test: Cytotoxicity against human HPAC cells after 96 hrs by SRB assay
[9] = test system: Nucleic Acid; test: Stabilization of human c-kit2 G4 DNA sequence assessed as melting temperature by FRET assay; assay type: nucleic-acid assay
[10] = test system: Nucleic Acid; test: Stabilization of human G4-telomeric quadruplex 23-mer DNA assessed as topology at 1:1 to 1:15 DNA to compound ratio at pH 7.4 after 6 hrs by circular dichroism spectroscopy in presence of 100 mM Na+ ions; assay type: nucleic-acid assay
Outline: (§2)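 Circular dichroism spectra of the human telomeric 23-mer DNA at pH 7.4 with various DNA:ligand ratios.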

[11] = test system: Nucleic Acid; test: Stabilization of human F21T G4-telomeric quadruplex assessed in presence of 300 fold excess duplex DNA by FRET assay; assay type: nucleic-acid assay
Outline: as §1

[12] = Cytotoxicity against human WI138 cells after 96 hrs by SRB assay
[13] = test system: Nucleic Acid; test: Stabilization of human G4-telomeric quadruplex 23-mer DNA assessed as topology at 1:1 to 1:15 DNA to compound ratio at pH 7.4 after 6 hrs by circular dichroism spectroscopy in presence of 100 mM K+ ions; assay type: nucleic-acid assay
Outline: as §2

[14] = test system: MIA PaCa-2; test: Cytotoxicity against human MIAPaCa2 cells after 96 hrs by SRB assay; conditions: MIA PaCa-2, 96 h
[15] = test system: Nucleic Acid; test: Stabilization of human c-kit1 G4 DNA sequence assessed as melting temperature by FRET assay; assay type: nucleic-acid assay
[16] = test system: Nucleic Acid; test: Stabilization of duplex DNA assessed as inhibition of human TOPO 3-alpha binding to duplex DNA by EMSA assay; assay type: nucleic-acid assay
Outline: (§3)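 In vitro EMSA measuring displacement of hPOT1 or Topo IIIα binding to the telomeric sequence WT26. For Topo IIIα, a duplex DNA substrate was tested in parallel.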

[17] = test system: Nucleic Acid; test: Stabilization of Wt26 G-telomeric quadruplex DNA assessed as inhibition of human POT1 binding to DNA by EMSA assay; assay type: nucleic-acid assay
Outline: as §3

[18] = test system: Nucleic Acid; test: Stabilization of Wt26 G-telomeric quadruplex DNA assessed as inhibition of human TOPO 3-alpha binding to DNA by EMSA assay; assay type: nucleic-acid assay
Outline: as §3

[19] = test system: MCF7; test: Inhibition of human telomerase activity in human MCF7 cells at 50 nM after 1 week by modified TRAP assay; assay type: cell-based
Outline: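 MCF7 cells were exposed to 50 nM ligand for 1 week, then a further week. Telomerase activity was measured by a modified TRAP–LIG assay with denaturing gel separation. Each PCR product ladder's total intensity was scanned and integrated, then normalized to a positive control with untreated telomerase protein only.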

Activity [4]	deltaTm [6] [K]	deltaTm [7] [K]	deltaTm [9] [K]	Activity [10]	Activity [11] [%]	Activity [13]	deltaTm [15] [K]	inhibition [16]	inhibition [17]	inhibition [18]	SMILES	IC50 [1] [nM]	IC50 [2] [nM]	IC50 [3] [nM]	IC50 [5] [nM]	IC50 [8] [nM]	IC50 [12] [nM]	IC50 [14] [nM]	inhibition [19] [%]
Active	0.1	24.7	16.7	Active	50	Active	4.9	–	–	–	CN1CCN(CCCCNc2cc3c4c(c(NCCCCN5CCN(C)CC5)cc5c4c2C(=O)N(CCCCN2CCN(C)CC2)C5=O)C(=O)N(CCCCN2CCN(C)CC2)C3=O)CC1	1020	100	69	106	117	5500	73	–
Active	0.2	23.8	7.7	Active	50	Active	1.5	inactive	Active	Active	CN1CCN(CCCCCNc2cc3c4c(c(NCCCCCN5CCN(C)CC5)cc5c4c2C(=O)N(CCCCCN2CCN(C)CC2)C5=O)C(=O)N(CCCCCN2CCN(C)CC2)C3=O)CC1	759	196	258	193	205	8430	121	–
Active	1.3	28.3	15.2	Active	50	Active	1.8	inactive	Active	Active	CN1CCN(CCCNc2cc3c4c(c(NCCCN5CCN(C)CC5)cc5c4c2C(=O)N(CCCN2CCN(C)CC2)C5=O)C(=O)N(CCCN2CCN(C)CC2)C3=O)CC1	1520	167	108	148	186	9040	111	50
